Source: ChEMBL document CHEMBL1132552, “Synthesis, characterization, and structure-activity relationships of amidine-substituted (bis)benzylidene-cycloketone olefin isomers as potent and selective factor Xa inhibitors” (J Med Chem, 1999)

How the values were obtained:
Coagulation factor X = Coagulation factor X (Homo sapiens, UniProt P00742); assay: In vitro inhibition of human coagulation factor Xa (Xa) in a purified enzyme system.
How it was run: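 Buffer: 150 mM NaCl, 2.5 mM CaCl₂, 50 mM Tris-HCl pH 7.5, 0.1% PEG 6000. For very tight binding, enzyme was lowered to 0.1 nM, or data at 0.3 and 1 nM enzyme were fitted to a modified Morrison equation.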

Serine protease 1 [1] = target: T1, Serine protease 1 (Bos taurus, UniProt P00760); assay: In vitro inhibition of bovine trypsin(Trp).
T1 sequence (P00760 whole entry): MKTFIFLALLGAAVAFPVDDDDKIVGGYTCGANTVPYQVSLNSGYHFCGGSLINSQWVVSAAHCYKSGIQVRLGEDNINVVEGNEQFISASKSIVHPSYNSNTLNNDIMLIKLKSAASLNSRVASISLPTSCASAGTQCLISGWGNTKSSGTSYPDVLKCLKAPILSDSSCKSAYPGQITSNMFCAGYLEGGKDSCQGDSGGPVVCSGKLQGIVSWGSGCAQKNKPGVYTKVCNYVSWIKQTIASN
How it was run: (§1)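 Buffer was 150 mM NaCl, 2.5 mM CaCl₂, 50 mM Tris-HCl pH 7.5, 0.1% PEG 6000. Read in a microplate reader at ~23 °C in the dark across varying inhibitor concentrations. Ki from competitive treatment; duplicate runs.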

Prothrombin = Prothrombin (Homo sapiens, UniProt P00734); assay: In vitro inhibition of human thrombin(FIIa).
How it was run: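 Medium: 150 mM NaCl, 2.5 mM CaCl₂, 50 mM Tris-HCl pH 7.5, 0.1% PEG 6000. Microplate reader readings at room temperature (~23 °C), light excluded, varying inhibitor concentrations. Competitive Ki derived; assays in duplicate.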

Serine protease 1 [2] = target: T1, Serine protease 1; assay: In vitro inhibition of bovine trypsin (Trp).; how it was run: as §1

Chain of Coagulation factor X (P00742 41-179 limits assumed): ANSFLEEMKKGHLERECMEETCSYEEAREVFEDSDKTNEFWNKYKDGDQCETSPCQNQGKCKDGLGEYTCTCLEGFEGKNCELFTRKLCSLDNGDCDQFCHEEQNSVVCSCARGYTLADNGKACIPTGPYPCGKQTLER
Chain of Coagulation factor X (P00742 235-488 limits assumed): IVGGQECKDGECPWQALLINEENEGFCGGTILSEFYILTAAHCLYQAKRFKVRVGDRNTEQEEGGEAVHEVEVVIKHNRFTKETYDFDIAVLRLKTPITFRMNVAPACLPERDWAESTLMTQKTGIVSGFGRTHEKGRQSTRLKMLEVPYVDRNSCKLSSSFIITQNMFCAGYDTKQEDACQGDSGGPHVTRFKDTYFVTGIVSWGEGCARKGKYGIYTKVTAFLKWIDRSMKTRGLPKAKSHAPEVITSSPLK

Row | SMILES | Ki (Coagulation factor X) [nM] | Ki (Serine protease 1 [1]) [nM] | Ki (Prothrombin) [nM] | Ki (Serine protease 1 [2]) [nM]
1 | N=C(N)c1ccc(/C=C2/CCCC/C(=C/c3ccc(C(N)=O)cc3)C2=O)cc1 | 50 | 690 | 110 | 
2 | NC(=O)c1ccc(/C=C2/CCCC/C(=C\c3ccc(C(N)=O)cc3)C2=O)cc1 | > 5000 |  |  | 
3 | N=C(N)c1ccc(/C=C2\CC/C(=C\c3ccc(C(=N)N)cc3)C2=O)cc1 | 4600 | 590 | 2200 | 
4 | N=C(N)c1ccc(/C=C2\CCCCC/C(=C\c3ccc(C(=N)N)cc3)C2=O)cc1 | 1800 | 310 | 2100 | 
5 | CCOC(=O)N1C/C(=C/c2ccc(C(=N)N)cc2)C(=O)/C(=C/c2ccc(C(=N)N)cc2)C1 | 225 | 61 | 630 | 
6 | N=C(N)c1ccc(/C=C2\CCCC/C(=C\c3ccc(C(N)=O)cc3)C2=O)cc1 | > 500 | > 500 | > 500 | 
7 | N=C(N)c1ccc(/C=C2\CCCCCC/C(=C\c3ccc(C(=N)N)cc3)C2=O)cc1 | 390 | 1500 | 3700 | 
8 | N=C(N)c1ccc(/C=C2/CCCCCCC/C(=C\c3ccc(C(=N)N)cc3)C2=O)cc1 |  | 2100 | 150 | 
9 | N=C(N)c1ccc(/C=C2\CC(c3ccccc3)C/C(=C\c3ccc(C(=N)N)cc3)C2=O)cc1 (stereo not drawn) | 3300 | 56 | 630 | 
10 | CN(C)C(=N)c1ccc(/C=C2/CCCC/C(=C\c3ccc(C(=N)N(C)C)cc3)C2=O)cc1 | > 5000 | > 5000 | > 5000 | 
11 | CCOC(=O)N1C/C(=C\c2ccc(C(=N)N)cc2)C(=O)/C(=C/c2ccc(C(=N)N)cc2)C1 | > 5000 | 125 | 3300 | 
12 | COC(=O)C1C/C(=C/c2ccc(C(=N)N)cc2)C(=O)/C(=C\c2ccc(C(=N)N)cc2)C1 (stereo not drawn) | 4.8 | 100 | 1100 | 
13 | CN(C)C(=N)c1ccc(/C=C2\CCCC/C(=C\c3ccc(C(=N)N(C)C)cc3)C2=O)cc1 | > 5000 |  | > 5000 | > 5000
14 | N=C(N)c1ccc(/C=C2\CCCCCCC/C(=C\c3ccc(C(=N)N)cc3)C2=O)cc1 | 960 | 3000 | 730 | 
15 | CCOC(=O)N1C/C(=C/c2ccc(C(=N)N)cc2)C(=O)/C(=C\c2ccc(C(=N)N)cc2)C1 | 2.5 | 20 | 380 | 
16 | N=C(N)c1ccc(/C=C2/CCC/C(=C\c3ccc(C(=N)N)cc3)C2=O)cc1 |  | 260 | 120 | 
17 | N=C(N)c1ccc(/C=C2/CCCCCCC/C(=C/c3ccc(C(=N)N)cc3)C2=O)cc1 |  | 2200 |  | 
18 | C/N=C(\N)c1ccc(/C=C2\CCCC/C(=C\c3ccc(C(=N)N)cc3)C2=O)cc1 |  | 840 |  | 
19 | N=C(N)c1ccc(/C=C2/CC(C(=O)O)C/C(=C/c3ccc(C(=N)N)cc3)C2=O)cc1 (stereo not drawn) | 6.9 | 430 | > 50000 | 
20 | N=C(N)c1ccc(/C=C2\CCCC/C(=C/c3ccc(C(N)=O)cc3)C2=O)cc1 | 1850 | 500 | 350 | 

Row | SMILES | Ki (Coagulation factor X) [nM] | Ki (Serine protease 1 [1]) [nM] | Ki (Prothrombin) [nM] | Ki (Serine protease 1 [2]) [nM]
21 | N=C(N)c1ccc(/C=C2/CCCCCC/C(=C\c3ccc(C(=N)N)cc3)C2=O)cc1 | 320 | 340 |  | 
22 | N=C(N)c1ccc(/C=C2\CCC/C(=C\c3ccc(C(=N)N)cc3)C2=O)cc1 |  | 170 |  | 
23 | N=C(N)c1ccc(/C=C2/CC(c3ccccc3)C/C(=C/c3ccc(C(=N)N)cc3)C2=O)cc1 (stereo not drawn) | 5.2 | 100 | 1700 | 
24 | C/N=C(/N)c1ccc(/C=C2/CCCC/C(=C\c3ccc(C(=N)N)cc3)C2=O)cc1 | 500 | 155 | 360 | 
25 | N=C(N)c1ccc(/C=C2/CCC/C(=C/c3ccc(C(=N)N)cc3)C2=O)cc1 | 18 | 440 | 810 | 
26 | COC(=O)C1C/C(=C\c2ccc(C(=N)N)cc2)C(=O)/C(=C/c2ccc(C(=N)N)cc2)C1 (stereo not drawn) | > 5000 | 72 | 4400 | 
27 | CN(C)C(=N)c1ccc(/C=C2/CCCC/C(=C/c3ccc(C(=N)N)cc3)C2=O)cc1 |  | 90 |  | 
28 | N=C(N)c1ccc(/C=C2/CCCCC/C(=C\c3ccc(C(=N)N)cc3)C2=O)cc1 | 130 | 30 |  | 
29 | N=C(N)c1ccc(/C=C2/CC(c3ccccc3)C/C(=C\c3ccc(C(=N)N)cc3)C2=O)cc1 (stereo not drawn) | 395 | 160 | 325 | 
30 | C/N=C(\N)c1ccc(/C=C2/CCCC/C(=C/c3ccc(C(=N)N)cc3)C2=O)cc1 | 12 | 30 | 1600 | 
31 | CN(C)C(=N)c1ccc(/C=C2\CCCC/C(=C\c3ccc(C(=N)N)cc3)C2=O)cc1 | 350 | 500 | 3700 | 
32 | N=C(N)c1ccc(/C=C2/CCCCCC/C(=C/c3ccc(C(=N)N)cc3)C2=O)cc1 | 2.8 | 190 | 290 | 
33 | CN(C)C(=N)c1ccc(/C=C2/CCCC/C(=C\c3ccc(C(=N)N)cc3)C2=O)cc1 | 52 | 15 | 120 | 
34 | CN(C)C(=N)c1ccc(/C=C2/CCCC/C(=C/c3ccc(C(=N)N(C)C)cc3)C2=O)cc1 | 1600 | > 5000 | > 5000 | 
35 | N=C(N)c1ccc(/C=C2/CC/C(=C\c3ccc(C(=N)N)cc3)C2=O)cc1 | 230 | 730 | 19200 | 
36 | COC(=O)C1C/C(=C/c2ccc(C(=N)N)cc2)C(=O)/C(=C/c2ccc(C(=N)N)cc2)C1 (stereo not drawn) | > 500 | 224 | 600 | 
37 | N=C(N)c1ccc(/C=C2\CC(C(=O)O)C/C(=C\c3ccc(C(=N)N)cc3)C2=O)cc1 (stereo not drawn) | 24400 | 880 | 21500 | 
38 | NC(=O)c1ccc(/C=C2/CCCC/C(=C/c3ccc(C(N)=O)cc3)C2=O)cc1 | > 5000 | > 5000 | 2900 | 
39 | N=C(N)c1ccc(/C=C2/CCCCC/C(=C/c3ccc(C(=N)N)cc3)C2=O)cc1 | 4.6 | 100 | 300 | 
